Measured values taken from ChEMBL document CHEMBL1157671, “Synthesis and biological evaluation of trifluralin analogues as antileishmanial agents” (Bioorg Med Chem, 2010).

What was measured:
[1] = Cytotoxicity against human RBC assessed as hemolysis at 100 uM after 1 hr by microplate reader method; assay type: cell-based, Erythrocyte; conditions: red blood cells (RBC), read-out: Activity
Procedure, shortened: (§1)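 Washed RBCs from EDTA blood of healthy donors mixed 1:1 with compound in PBS (100 to 6.25 μM), 1 h at 37 °C, then centrifuged. Supernatant absorbance at 550 nm, reference 620 nm; % hemolysis = (A − A0)/(Amax − A0) × 100, PBS background, water as 100%. Triplicates.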

[2] = Cytotoxicity against human RBC assessed as hemolysis after 1 hr by microplate reader method; assay type: cell-based, Erythrocyte; conditions: red blood cells (RBC); procedure, shortened: as §1
[3] = Ratio of miltefosine HC50 to compound HC50 for human RBC; assay type: cell-based, Erythrocyte; conditions: red blood cells (RBC), read-out: Ratio IC50
[4] = Aqueous solubility in water by UV spectrophotometry; conditions: buffer
Leishmania infantum [5] = experiment: Antileishmanial activity against Leishmania infantum A1 amastigotes infected in human THP1 cells assessed as reduction in intracellular parasite load after 48 hrs by Giemsa staining; assay type: functional, organism-based; conditions: A1, THP-1, 48 h
Procedure, shortened: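 THP-1 differentiated with 1 μM retinoic acid for 72 h, then infected overnight with L. infantum promastigotes at 8:1 parasite/cell, 37 °C/5% CO2. Free parasites removed over Histopaque 1077; cells at 4 × 10^5/mL exposed to compound 48 h at 37 °C/5% CO2. Infected cells counted microscopically after Giemsa staining; IC50 ± σ by sigmoidal regression, three independent experiments.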

[6] = Cytotoxicity against human THP1 cells after 48 hrs by propidium iodide and SYBR14 satining-base flow cytometry; assay type: cell-based; conditions: THP-1 cells
Procedure, shortened: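 THP-1 cells at 1×10^6 cells/mL treated with compound (50 to 1.56 μM); stained with 12 μM PI and 100 nM SYBR-14 and live/dead ratio read by flow cytometry (488 nm laser; 545 and 645 nm emission). Incubation time given as 72 h in methods, 48 h in figure legend. Triplicates; CC50 derived from dose–response.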

Leishmania infantum [7] = experiment: Ratio of miltefosine IC50 to compound IC50 for Leishmania infantum A1 amastigotes infected in human THP1 cells; assay type: functional, THP-1
Leishmania infantum [8] = experiment: Antileishmanial activity against Leishmania infantum MHOM/TN/80/IPT1/LEM 235 promastigotes after 72 hrs by propidium iodide and SYBR14 satining-base flow cytometry; assay type: functional, organism-based; conditions: MHOM/TN/80/IPT1/LEM 235, 72 h
Procedure, shortened: (§2)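 Promastigotes grown in RPMI 1640 with 10% FCS, L-glutamine and antibiotics at 26 °C; seeded at 1×10^6 cells/mL with compound (DMSO/ethanol 50:50 stock, 2-fold dilutions 100 to 0.8 μM in medium) at 26 °C for 72 h. Stained with 12 μM PI and 100 nM SYBR-14 in HEPES-buffered saline with 10% BSA; live/dead read by flow cytometry. IC50 ± σ by sigmoidal regression, three independent experiments.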

Leishmania donovani = experiment: Antileishmanial activity against Leishmania donovani MHOM/IN/80/DD8/LEM 703 promastigotes after 72 hrs by propidium iodide and SYBR14 satining-base flow cytometry; assay type: functional, organism-based; conditions: MHOM/IN/80/DD8/LEM 703, 72 h; procedure, shortened: as §2

## O=[N+]([O-])c1cc(C(F)(F)F)cc([N+](=O)[O-])c1Nc1cccc(O)c1
[1]
  hemolysis at 1 h, 100 µM: 1.4%
[2]
  HC50 at 1 h: > 100 µM
[3]
  selectivity ratio: 2
[4]
  solubility: 9.5 ppm
Leishmania infantum [5]
  IC50: 2.2 µM
[6]
  CC50 at 48 h: 35 µM

## O=[N+]([O-])c1cc(C(F)(F)F)cc([N+](=O)[O-])c1Nc1ccccc1O
[1]
  hemolysis at 1 h, 100 µM: 1.2%
[2]
  HC50 at 1 h: > 100 µM
[3]
  selectivity ratio: 2
[4]
  solubility: 20 ppm
Leishmania infantum [5]
  IC50: 1.1 µM
[6]
  CC50 at 48 h: > 50 µM
Leishmania infantum [7]
  Ratio IC50: 2.5

## CN(C)c1c([N+](=O)[O-])cc(C(F)(F)F)cc1[N+](=O)[O-]
[1]
  hemolysis at 1 h, 100 µM: 0%
[2]
  HC50 at 1 h: > 100 µM
Leishmania infantum [8]
  IC50: > 100 µM
[3]
  selectivity ratio: 2
[4]
  solubility: 4.6 ppm
Leishmania donovani
  IC50: > 100 µM
Leishmania infantum [5]
  IC50: 7.3 µM
[6]
  CC50 at 48 h: > 50 µM

## CCCCCN(CCO)c1c([N+](=O)[O-])cc(C(F)(F)F)cc1[N+](=O)[O-]
[1]
  hemolysis at 1 h, 100 µM: 0.8%
[2]
  HC50 at 1 h: > 100 µM
[3]
  selectivity ratio: 2
[4]
  solubility: 6 ppm
Leishmania infantum [5]
  IC50: > 50 µM
[6]
  CC50 at 48 h: > 50 µM

## CCCCCCN(CCO)c1c([N+](=O)[O-])cc(C(F)(F)F)cc1[N+](=O)[O-]
[1]
  hemolysis at 1 h, 100 µM: 0.7%
[2]
  HC50 at 1 h: > 100 µM
[3]
  selectivity ratio: 2
[4]
  solubility: 5.7 ppm
Leishmania infantum [5]
  IC50: > 50 µM
[6]
  CC50 at 48 h: 10 µM

## CCCN(CCO)c1c([N+](=O)[O-])cc(C(F)(F)F)cc1[N+](=O)[O-]
[1]
  hemolysis at 1 h, 100 µM: 0.2%
[2]
  HC50 at 1 h: > 100 µM
Leishmania infantum [8]
  IC50: > 100 µM
[3]
  selectivity ratio: 2
[4]
  solubility: 72.3 ppm
Leishmania donovani
  IC50: > 100 µM
Leishmania infantum [5]
  IC50: > 50 µM
[6]
  CC50 at 48 h: > 50 µM

## O=[N+]([O-])c1cc(C(F)(F)F)cc([N+](=O)[O-])c1N1CCOCC1
[1]
  hemolysis at 1 h, 100 µM: 0.3%
[2]
  HC50 at 1 h: > 100 µM
Leishmania infantum [8]
  IC50: > 100 µM
[3]
  selectivity ratio: 2
[4]
  solubility: 18.6 ppm
Leishmania donovani
  IC50: > 100 µM
Leishmania infantum [5]
  IC50: 0.5 µM
[6]
  CC50 at 48 h: > 50 µM
Leishmania infantum [7]
  Ratio IC50: 5

## CCCCN(CCO)c1c([N+](=O)[O-])cc(C(F)(F)F)cc1[N+](=O)[O-]
[1]
  hemolysis at 1 h, 100 µM: 0.5%
[2]
  HC50 at 1 h: > 100 µM
Leishmania infantum [8]
  IC50: > 100 µM
[3]
  selectivity ratio: 2
[4]
  solubility: 22.6 ppm
Leishmania donovani
  IC50: > 100 µM
Leishmania infantum [5]
  IC50: 1.2 µM
[6]
  CC50 at 48 h: > 50 µM
Leishmania infantum [7]
  Ratio IC50: 2.5

## O=[N+]([O-])c1cc(C(F)(F)F)cc([N+](=O)[O-])c1N1CCCCC1
[1]
  hemolysis at 1 h, 100 µM: 1.2%
[2]
  HC50 at 1 h: > 100 µM
[3]
  selectivity ratio: 2
[4]
  solubility: 0.8 ppm
Leishmania infantum [5]
  IC50: > 50 µM
[6]
  CC50 at 48 h: > 50 µM

## CCN(CCO)c1c([N+](=O)[O-])cc(C(F)(F)F)cc1[N+](=O)[O-]
[1]
  hemolysis at 1 h, 100 µM: 0.4%
[2]
  HC50 at 1 h: > 100 µM
Leishmania infantum [8]
  IC50: > 100 µM
[3]
  selectivity ratio: 2
[4]
  solubility: 157.4 ppm
Leishmania donovani
  IC50: > 100 µM
Leishmania infantum [5]
  IC50: > 50 µM
[6]
  CC50 at 48 h: > 50 µM

## O=[N+]([O-])c1cc(C(F)(F)F)cc([N+](=O)[O-])c1Nc1ccc(O)cc1
[1]
  hemolysis at 1 h, 100 µM: 1.4%
[2]
  HC50 at 1 h: > 100 µM
Leishmania infantum [8]
  IC50: 2.2 µM
[3]
  selectivity ratio: 2
[4]
  solubility: 11.4 ppm
Leishmania donovani
  IC50: 0.6 µM
Leishmania infantum [5]
  IC50: 1.8 µM
[6]
  CC50 at 48 h: 40 µM

## O=[N+]([O-])c1cc(C(F)(F)F)cc([N+](=O)[O-])c1NC1CCCCC1
[1]
  hemolysis at 1 h, 100 µM: 1.1%
[2]
  HC50 at 1 h: > 100 µM
[3]
  selectivity ratio: 2
[4]
  solubility: 0.1 ppm
Leishmania infantum [5]
  IC50: 9.1 µM
[6]
  CC50 at 48 h: > 50 µM

## CCCCCCCCCCCCCCCCOP(=O)([O-])OCC[N+](C)(C)C [MILTEFOSINE]
[2]
  HC50 at 1 h: 38.3 µM
Leishmania infantum [5]
  IC50: 2.7 µM
[6]
  CC50 at 48 h: 28.6 µM

## CCCN(CCC)c1c([N+](=O)[O-])cc(C(F)(F)F)cc1[N+](=O)[O-] [TRIFLURALIN]
[1]
  hemolysis at 1 h, 100 µM: 1.3%
[2]
  HC50 at 1 h: > 100 µM
Leishmania infantum [8]
  IC50: > 100 µM
[3]
  selectivity ratio: 2
[4]
  solubility: 0.5 ppm
Leishmania donovani
  IC50: > 100 µM
Leishmania infantum [5]
  IC50: > 50 µM
[6]
  CC50 at 48 h: > 50 µM
